Measured values as given in ChEMBL document CHEMBL4680077, “Differentiation of skeletal osteogenic progenitor cells to osteoblasts with 3,4-diarylbenzopyran based amide derivatives: Novel osteogenic agents” (Eur J Med Chem, 2016).
Activity calls are given as the source filed them. The calls are words filed in the database; no cut-off is given here.

Key:
[1] = Acute toxicity in Swiss albino mouse assessed as triglycerides level at 1000 mg/kg, po measured after 7 days (reference value: 58.51 +/- 10.82 mg/dL); type: organism-based; details: in vivo, 168 h, time 7 day
Calvarial osteoblast [2] = experiment: Induction of osteoblast differentiation in mouse calvarial osteoblast assessed as increase in collagen type 1 mRNA expression at 1 pM incubated for 24 and 48 hrs by qPCR analysis; type: functional, cell-based
In short: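 Calvarial osteoblasts were treated at 1 pM for 24 and 48 h. Total RNA was extracted with TRIzol, and cDNA was made from 2 µg RNA. qPCR ran 40 cycles for BMP-2, RUNX-2, OCN and collagen type 1, with normalization to GAPDH. Mean ± SEM of three independent experiments.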

[3] = Acute toxicity in Swiss albino mouse assessed as relative kidney weight at 300 mg/kg, po measured after 7 days (reference value: 1.25 +/- 0.08 %); type: organism-based; details: in vivo, 168 h, time 7 day
[4] = Acute toxicity in Swiss albino mouse assessed as relative liver weight at 300 mg/kg, po measured after 7 days (reference value: 6.81 +/- 2.14 %); type: organism-based; details: in vivo, 168 h, time 7 day
[5] = Acute toxicity in Swiss albino mouse assessed as RBC count at 50 mg/kg, po measured after 7 days (Rvb =6.0 +/- 0.28 million/mm3); type: organism-based; details: in vivo, 168 h, time 7 day
[6] = AUC (0 to infinity) in Sprague-Dawley rat at 1 mg/kg, po measured upto 24 hrs by LC-MS/MS analysis; type: ADME, organism-based; parameters: route oral, dose 1 mg/kg, time <=24; details: in vivo
In short: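 Female Sprague-Dawley rats (n = 4 per route), fasted overnight; 1 mg/kg oral (0.25% CMC) or i.v. tail-vein bolus (DMSO-PEG400-ethanol-water). Plasma was sampled to 24 h and assayed by LC-MS/MS (0.5-200 ng/mL). Non-compartmental AUC0-∞ = AUC0-t + Clast/kel; mean ± S.D.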

[7] = Acute toxicity in Swiss albino mouse assessed as absolute lung weight at 50 mg/kg, po measured after 7 days (reference value: 0.16 +/- 0.01 g); type: organism-based; details: in vivo, 168 h, time 7 day
[8] = Acute toxicity in Swiss albino mouse assessed as SGOT level at 50 mg/kg, po measured after 7 days (reference value: 31.99 +/- 3.37 U/L); type: organism-based; details: in vivo, 168 h, time 7 day
[9] = Acute toxicity in Swiss albino mouse assessed as malondialdehyde level at 1000 mg/kg, po measured after 7 days (reference value: 0.14 +/- 0.01 nM/mg); type: organism-based; details: in vivo, 168 h, time 7 day
[10] = Acute toxicity in Swiss albino mouse assessed as relative lung weight at 1000 mg/kg, po measured after 7 days (reference value: 0.70 +/- 0.08 %); type: organism-based; details: in vivo, 168 h, time 7 day
[11] = Acute toxicity in Swiss albino mouse assessed as neutrophil count at 300 mg/kg, po measured after 7 days (reference value: 41.50 +/- 4.08 %); type: organism-based; details: in vivo, 168 h, time 7 day
[12] = Acute toxicity in Swiss albino mouse assessed as triglycerides level at 50 mg/kg, po measured after 7 days (reference value: 58.51 +/- 10.82 mg/dL); type: organism-based; details: in vivo, 168 h, time 7 day
[13] = Volume of distribution in Sprague-Dawley rat at 1 mg/kg, po measured upto 24 hrs by LC-MS/MS analysis; type: ADME, organism-based; details: in vivo
In short: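 Female Sprague-Dawley rats (n = 4), fasted overnight 12–14 h, dosed orally at 1 mg kg-1 as a 0.25% CMC suspension and fed 3 h post-dose. Retro-orbital blood was taken from 0.25 to 24 h. Plasma was hexane-extracted and assayed by LC-MS/MS. Cmax and Tmax were read from the data; other parameters came from non-compartmental analysis. Mean ± S.D.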

[14] = Acute toxicity in Swiss albino mouse assessed as SGOT level at 1000 mg/kg, po measured after 7 days (reference value: 31.99 +/- 3.37 U/L); type: organism-based; details: in vivo, 168 h, time 7 day
[15] = Acute toxicity in Swiss albino mouse assessed as reduced GSH level at 50 mg/kg, po measured after 7 days (reference value: 18.20 +/- 1.56 ug/mg of protein); type: organism-based; details: in vivo, 168 h, time 7 day
[16] = Acute toxicity in Swiss albino mouse assessed as relative heart weight at 5 mg/kg, po measured after 7 days (reference value: 0.51 +/- 0.02 %); type: organism-based; details: in vivo, 168 h, time 7 day
[17] = Acute toxicity in Swiss albino mouse assessed as absolute brain weight at 5 mg/kg, po measured after 7 days (reference value: 0.37 +/- 0.02 g); type: organism-based; details: in vivo, 168 h, time 7 day
[18] = Acute toxicity in Swiss albino mouse assessed as relative spleen weight at 5 mg/kg, po measured after 7 days (reference value: 0.73 +/- 0.14 %); type: organism-based; details: in vivo, 168 h, time 7 day
[19] = Acute toxicity in Swiss albino mouse assessed as absolute liver weight at 50 mg/kg, po measured after 7 days (reference value: 1.11 +/- 0.04 g); type: organism-based; details: in vivo, 168 h, time 7 day
[20] = Acute toxicity in Swiss albino mouse assessed as WBC count per thousand/mm3 at 1000 mg/kg, po measured after 7 days (reference value: 6.84 +/- 0.83 /mm3); type: organism-based; details: in vivo, 168 h, time 7 day
[21] = Acute toxicity in Swiss albino mouse assessed as albumin level at 50 mg/kg, po measured after 7 days (reference value: 3.24 +/- 0.30 g/dL); type: organism-based; details: in vivo, 168 h, time 7 day
Calvarial osteoblast [22] = experiment: Induction of osteoblast differentiation in mouse calvarial osteoblast assessed as increase in ALP activity using PNPP as substrate at 0.000001 to 1 uM incubated activity for 48 hrs by spectrophotometric analysis relative to control; type: functional, cell-based; details: dose lower 1e-06 µM, dose upper 1.0 µM
[23] = Acute toxicity in Swiss albino mouse assessed as albumin level at 1000 mg/kg, po measured after 7 days (reference value: 3.24 +/- 0.30 g/dL); type: organism-based; details: in vivo, 168 h, time 7 day
[24] = Acute toxicity in Swiss albino mouse assessed as relative spleen weight at 1000 mg/kg, po measured after 7 days (reference value: 0.73 +/- 0.14 %); type: organism-based; details: in vivo, 168 h, time 7 day
[25] = Acute toxicity in Swiss albino mouse assessed as absolute brain weight at 1000 mg/kg, po measured after 7 days (reference value: 0.37 +/- 0.02 g); type: organism-based; details: in vivo, 168 h, time 7 day
[26] = Acute toxicity in Swiss albino mouse assessed as SGOT level at 5 mg/kg, po measured after 7 days (reference value: 31.99 +/- 3.37 U/L); type: organism-based; details: in vivo, 168 h, time 7 day
[27] = Acute toxicity in Swiss albino mouse assessed as creatinine level at 1000 mg/kg, po measured after 7 days (reference value: 0.97 +/- 0.07 mg/dL); type: organism-based; details: in vivo, 168 h, time 7 day
[28] = Oral bioavailability in Sprague-Dawley rat at 1 mg/kg measured upto 24 hrs by LC-MS/MS analysis; type: ADME, organism-based; details: in vivo
In short: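 Oral (1 mg kg-1, 0.25% CMC) and i.v. (1 mg kg-1 bolus) groups of female SD rats, n = 4 each, sampled to 24 h and assayed by plasma LC-MS/MS. AUC0-∞ = AUC0-t + Clast/kel. %F = (AUC oral × dose i.v.)/(AUC i.v. × dose oral) × 100.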

[29] = Acute toxicity in Swiss albino mouse assessed as SGPT level at 50 mg/kg, po measured after 7 days (reference value: 14.04 +/- 1.45 U/L); type: organism-based; details: in vivo, 168 h, time 7 day

## CCCCN(C)C(=O)CCCCOc1ccc([C@H]2c3ccc(OC)cc3OC(C)(C)[C@@H]2c2ccccc2)cc1
[1]
  Activity: 92.31 mg/dL
Calvarial osteoblast [2]
  Activity: Active
[3]
  Activity: 1.14%
[4]
  Activity: 4.84%
[5]
  Activity: 8.16 million/mm3
[6]
  AUC: 119.404 ng·h/mL
[7]
  Activity: 0.2 g
[8]
  Activity: 40.13 U/L
[9]
  Activity: 0.16 nM/mg
[10]
  Activity: 0.75%
[11]
  Activity: 41.54%
[12]
  Activity: 83.78 mg/dL
[13]
  Vd: 5.822 L/kg
[14]
  Activity: 38.6 U/L
[15]
  Activity: 15 µg/mg
[16]
  Activity: 0.48%
[17]
  Activity: 0.35 g
[18]
  Activity: 0.46%
[19]
  Activity: 1.23 g
[20]
  Activity: 5.1 /mm3
[21]
  Activity: 2.77 g/dL
Calvarial osteoblast [22]
  Activity: Active
[23]
  Activity: 3.98 g/dL
[24]
  Activity: 0.5%
[25]
  Activity: 0.33 g
[26]
  Activity: 33.05 U/L
[27]
  Activity: 0.69 mg/dL
[28]
  bioavailability: 13.2%
[29]
  Activity: 17.18 U/L
